Reference: ChEMBL document CHEMBL1667819, “Aminopyridinecarboxamide-based inhaled IKK-2 inhibitors for asthma and COPD: Structure-activity relationship” (Bioorg Med Chem, 2011)

How the values were obtained:
PBMC = assay: Inhibition of LPS-stimulated TNFalpha release in human PBMC; format: functional, cell-based
Outline: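 PBMC were Ficoll-isolated from heparinized blood of healthy donors and plated at 2.5 × 10⁵ cells/well in RPMI 1640 with 5% FBS and penicillin–streptomycin. Cells were preincubated with compound for 1 h, then stimulated with LPS (20 ng/ml) for 16 h. Supernatant TNFα was measured by ELISA, and IC50 is the mean of ≥3 experiments.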

[1] = biological target: T1, Inhibitor of nuclear factor kappa-B kinase subunit beta (Homo sapiens) (UniProt O14920); assay: Binding affinity to human recombinant IKK2 assessed as half life
T1 sequence (whole entry): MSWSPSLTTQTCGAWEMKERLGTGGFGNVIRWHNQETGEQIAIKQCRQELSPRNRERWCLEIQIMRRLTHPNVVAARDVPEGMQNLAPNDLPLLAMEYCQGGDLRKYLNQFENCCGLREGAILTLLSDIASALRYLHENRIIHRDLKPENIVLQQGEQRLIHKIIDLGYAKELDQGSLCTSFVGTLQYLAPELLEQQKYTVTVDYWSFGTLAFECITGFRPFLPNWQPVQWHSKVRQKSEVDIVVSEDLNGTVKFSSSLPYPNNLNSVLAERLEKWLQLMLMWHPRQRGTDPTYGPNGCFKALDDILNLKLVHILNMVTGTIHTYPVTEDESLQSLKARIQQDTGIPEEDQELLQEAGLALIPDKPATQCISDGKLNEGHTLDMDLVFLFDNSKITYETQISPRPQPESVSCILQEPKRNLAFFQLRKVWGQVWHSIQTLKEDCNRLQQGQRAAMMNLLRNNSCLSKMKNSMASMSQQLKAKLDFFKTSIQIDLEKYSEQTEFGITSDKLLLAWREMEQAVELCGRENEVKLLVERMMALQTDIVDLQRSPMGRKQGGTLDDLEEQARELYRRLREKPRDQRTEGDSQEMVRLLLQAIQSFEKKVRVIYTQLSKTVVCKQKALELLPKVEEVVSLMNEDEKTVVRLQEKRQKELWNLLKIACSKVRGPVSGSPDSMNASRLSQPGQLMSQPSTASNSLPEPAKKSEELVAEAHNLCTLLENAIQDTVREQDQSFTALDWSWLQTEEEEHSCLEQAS

[2] = biological target: T1, Inhibitor of nuclear factor kappa-B kinase subunit beta (Homo sapiens); assay: Binding affinity to human IKK2 in PBMC assessed as half life by cell-based assay
Outline: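 Cryopreserved PBMC were thawed and plated, then exposed to compound for 1 h. Compound was removed by four spin-and-aspirate washes, and an unwashed plate served as control. Loss of inhibition after washout gave the cellular half-life.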

[3] = Half life in human liver microsomes
[4] = biological target: Voltage-gated inwardly rectifying potassium channel KCNH2 (Homo sapiens, UniProt Q12809); assay: Displacement of dofetilide from human ERG transfected in HEK293 cells by fluorescence polarization assay
Chain of Voltage-gated inwardly rectifying potassium channel KCNH2 (Q12809 whole entry): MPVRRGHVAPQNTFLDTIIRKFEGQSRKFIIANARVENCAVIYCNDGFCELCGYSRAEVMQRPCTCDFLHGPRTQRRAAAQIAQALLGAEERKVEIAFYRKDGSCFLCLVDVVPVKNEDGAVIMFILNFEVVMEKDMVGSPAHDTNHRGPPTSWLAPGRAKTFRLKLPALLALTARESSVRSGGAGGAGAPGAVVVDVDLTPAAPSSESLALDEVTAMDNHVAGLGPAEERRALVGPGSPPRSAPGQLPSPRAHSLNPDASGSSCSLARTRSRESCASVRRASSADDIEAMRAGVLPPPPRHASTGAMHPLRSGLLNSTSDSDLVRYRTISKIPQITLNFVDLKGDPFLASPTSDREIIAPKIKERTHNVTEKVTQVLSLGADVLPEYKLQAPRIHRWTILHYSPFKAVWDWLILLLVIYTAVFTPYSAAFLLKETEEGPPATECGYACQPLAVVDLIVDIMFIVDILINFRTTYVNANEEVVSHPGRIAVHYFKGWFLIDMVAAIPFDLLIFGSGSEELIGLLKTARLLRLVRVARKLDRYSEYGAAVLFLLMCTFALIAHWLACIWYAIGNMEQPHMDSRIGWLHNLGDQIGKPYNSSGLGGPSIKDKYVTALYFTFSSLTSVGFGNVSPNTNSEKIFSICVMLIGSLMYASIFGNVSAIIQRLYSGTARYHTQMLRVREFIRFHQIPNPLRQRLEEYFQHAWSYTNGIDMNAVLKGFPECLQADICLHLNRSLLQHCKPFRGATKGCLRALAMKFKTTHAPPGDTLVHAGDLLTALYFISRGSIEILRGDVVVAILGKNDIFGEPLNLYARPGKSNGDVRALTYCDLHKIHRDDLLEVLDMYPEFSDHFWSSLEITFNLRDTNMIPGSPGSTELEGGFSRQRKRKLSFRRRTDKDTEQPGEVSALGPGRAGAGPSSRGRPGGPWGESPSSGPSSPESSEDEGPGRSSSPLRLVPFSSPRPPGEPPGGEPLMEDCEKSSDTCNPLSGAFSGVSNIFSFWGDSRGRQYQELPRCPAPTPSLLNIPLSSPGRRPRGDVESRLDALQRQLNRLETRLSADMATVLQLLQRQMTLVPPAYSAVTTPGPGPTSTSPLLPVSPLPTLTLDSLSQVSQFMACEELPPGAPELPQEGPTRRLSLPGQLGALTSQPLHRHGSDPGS
Outline: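 Competition binding used membranes from HEK-293 cells transfected with hERG. Test compound competed with Cy3B-tagged N-desmethyl dofetilide for channel binding, with fluorescence polarization read-out. Values are given as % of effect.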

[5] = biological target: T2, Inhibitor of nuclear factor kappa-B kinase subunit beta (Homo sapiens, UniProt O14920); assay: Inhibition of human recombinant IKK2
T2 sequence (O14920 whole entry): T1 sequence (whole entry)

Row | T1/2 [1] [h] | T1/2 [2] [h] | half-life ([3]; liver microsomes) [h] | IC50 [5] [nM] | half-life ([3]; microsomes) [h] | Structure (SMILES) | IC50 (PBMC) [nM] | inhibition (INH) [4] [%]
1 | 5 | > 4 | 0.1 | 7.6 |  | N#CCCn1cc(CN2CCN(c3cc(C(=O)Nc4ccc5c(c4)-c4c(c(C(N)=O)nn4-c4ccc(F)cc4)CC5)c(Cl)cn3)CC2)cn1 | 9 | 98
2 | 4 | > 4 | 0.05 | 2.8 |  | COCCCn1cc(CN2CCN(c3cc(C(=O)Nc4ccc5c(c4)-c4c(c(C(N)=O)nn4-c4ccc(F)cc4)CC5)c(Cl)cn3)CC2)cn1 | 16 | 76
3 | 5 | < 4 |  | 1 | 2 | NC(=O)c1nn(-c2ccc(F)cc2)c2c1CCc1ccc(NC(=O)c3cc(N4CCN(Cc5cnn(CC(=O)NCCO)c5)CC4)ncc3Cl)cc1-2 | 9 | 12
4 | 5 | < 4 | 0.967 | 0.9 |  | NC(=O)Cn1cc(CN2CCN(c3cc(C(=O)Nc4ccc5c(c4)-c4c(c(C(N)=O)nn4-c4ccc(F)cc4)CC5)c(Cl)cn3)CC2)cn1 | 7 | 38
5 | 4 | 4 | 0.05 | 2.5 |  | CSCCNC(=O)Cn1cc(CN2CCN(c3cc(C(=O)Nc4ccc5c(c4)-c4c(c(C(N)=O)nn4-c4ccc(F)cc4)CC5)c(Cl)cn3)CC2)cn1 | 10 | 98
6 | 6 | > 4 | 0.217 | 1.4 |  | CNC(=O)Cn1cc(CN2CCN(c3cc(C(=O)Nc4ccc5c(c4)-c4c(c(C(N)=O)nn4-c4ccc(F)cc4)CC5)c(Cl)cn3)CC2)cn1 | 15 | 57
